target: Cathepsin S (Homo sapiens, UniProt P25774); assay: Inhibitory concentration against cathepsin S
Sequence (P25774 whole entry): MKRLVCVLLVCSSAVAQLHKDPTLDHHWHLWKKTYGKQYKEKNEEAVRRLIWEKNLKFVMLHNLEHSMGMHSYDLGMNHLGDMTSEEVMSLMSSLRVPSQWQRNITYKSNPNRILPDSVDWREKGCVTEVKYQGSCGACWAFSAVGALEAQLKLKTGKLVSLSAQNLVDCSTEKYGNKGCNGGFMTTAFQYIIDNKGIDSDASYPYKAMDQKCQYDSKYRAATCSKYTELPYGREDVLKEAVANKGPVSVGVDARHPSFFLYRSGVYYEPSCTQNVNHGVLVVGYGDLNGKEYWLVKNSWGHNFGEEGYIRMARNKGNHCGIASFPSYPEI

| Compound | IC50 |
| --- | --- |
| CC(=O)N1CCc2c(c(-c3ccc(C(F)(F)F)cc3)nn2CC(O)CN2CCC(n3c(=O)n(C)c4ccccc43)CC2)C1 (stereo unspecified) | 110 nM |
| CCCCn1c(=O)n(C2CCN(CC(O)Cn3nc(-c4ccc(Cl)c(C)c4)c4c3CCN(C(C)=O)C4)CC2)c2ccccc21 (stereo unspecified) | 140 nM |
| CC(=O)N1CCc2c(c(-c3ccc(C(F)(F)F)cc3)nn2CC(O)CN2CCC(n3c(=O)[nH]c4ccccc43)CC2)C1 (stereo unspecified) | 100 nM |
| CC(=O)N1CCc2c(c(-c3ccc(Cl)c(C)c3)nn2CC(O)CN2CCC(n3c(=O)[nH]c4ccccc43)CC2)C1 (stereo unspecified) | 130 nM |
| Cn1c(=O)n(C2CCN(CCCn3nc(-c4ccc(Cl)c(Cl)c4)c4c3CCN(S(C)(=O)=O)C4)CC2)c2ccccc21 | 50 nM |
| CC(=O)N1CCc2c(c(-c3ccc(Cl)cc3)nn2CC(O)CN2CCN(C(c3ccc(F)cc3)c3ccc(F)cc3)CC2)C1 (stereo unspecified) | 1000 nM |
| CS(=O)(=O)N1CCc2c(c(-c3ccc(Br)cc3)nn2CCCN2CCC(n3c(=O)[nH]c4ccccc43)CC2)C1 | 50 nM |
| CC(=O)N1CCc2c(c(-c3ccc(Cl)c(C)c3)nn2C[C@H](O)CN2CCC(n3c(=O)[nH]c4ccc(Cl)cc43)CC2)C1 | 350 nM |
| CC(=O)N1CCc2c(c(-c3ccc(Cl)c(C)c3)nn2CC(O)CN2CCC(n3c(=O)n(C(C)C)c4ccccc43)CC2)C1 (stereo unspecified) | 100 nM |
| Cn1c(=O)n(C2CCN(CCCn3nc(-c4ccc(Br)cc4)c4c3CCN(S(C)(=O)=O)C4)CC2)c2ccccc21 | 140 nM |
| Cc1cc(-c2nn(CC(O)CN3CCC(n4c(=O)[nH]c5ccccc54)CC3)c3c2CN(S(C)(=O)=O)CC3)ccc1Cl (stereo unspecified) | 60 nM |
| CS(=O)(=O)N1CCc2c(c(-c3ccc(C(F)(F)F)cc3)nn2CCCN2CCC(n3c(=O)[nH]c4ccccc43)CC2)C1 | 50 nM |
| Cn1c(=O)n(C2CCN(CCCn3nc(-c4ccc(C(F)(F)F)cc4)c4c3CCN(S(C)(=O)=O)C4)CC2)c2cc(Cl)ccc21 | 100 nM |
| CC(=O)N1CCc2c(c(-c3ccc(I)cc3)nn2CC(O)CN2CCC(n3c(=O)[nH]c4ccc(F)cc43)CC2)C1 (stereo unspecified) | 230 nM |
| CS(=O)(=O)N1CCc2c(c(-c3ccc(C(F)(F)F)cc3)nn2CC(O)CN2CCC(n3c(=O)[nH]c4ccc(Cl)cc43)CC2)C1 (stereo unspecified) | 60 nM |
| CCn1c(=O)n(C2CCN(CC(O)Cn3nc(-c4ccc(Cl)c(C)c4)c4c3CCN(C(C)=O)C4)CC2)c2ccccc21 (stereo unspecified) | 310 nM |
| Cn1c(=O)n(C2CCN(CCCn3nc(-c4ccc(Cl)c(Cl)c4)c4c3CCN(S(C)(=O)=O)C4)CC2)c2cc(Cl)ccc21 | 150 nM |

Now from value to compound:

| IC50 | Compound |
| --- | --- |
| 200 nM | CC(=O)N1CCc2c(c(-c3ccc(C(F)(F)F)cc3)nn2C[C@@H](O)CN2CCC(n3c(O)nc4ccc(Cl)cc43)CC2)C1 |
| 50 nM | CS(=O)(=O)N1CCc2c(c(-c3ccc(Br)cc3)nn2CC(O)CN2CCC(n3c(=O)[nH]c4ccc(Cl)cc43)CC2)C1 (stereo unspecified) |
| 140 nM | COc1ccc2c(c1)[nH]c(=O)n2C1CCN(CC(O)Cn2nc(-c3ccc(Br)cc3)c3c2CCN(C(C)=O)C3)CC1 (stereo unspecified) |
| 110 nM | CC(=O)N1CCc2c(c(-c3ccc(Br)cc3)nn2CC(O)CN2CCC(n3c(=O)[nH]c4cc(Cl)c(Cl)cc43)CC2)C1 (stereo unspecified) |
| 50 nM | CS(=O)(=O)N1CCc2c(c(-c3ccc(C(F)(F)F)cc3)nn2CC(O)CN2CCC(n3c(=O)[nH]c4ccccc43)CC2)C1 (stereo unspecified) |
| 460 nM | CC(=O)N1CCc2c(c(-c3ccc(Cl)cc3)nn2CC(O)CN2CCC(n3c(=O)[nH]c4ccccc43)CC2)C1 (stereo unspecified) |
| 210 nM | CC(=O)N1CCc2c(c(-c3ccc(Br)cc3)nn2CC(O)CN2CCC(n3c(=O)[nH]c4cccc(C)c43)CC2)C1 (stereo unspecified) |
| 500 nM | CC(=O)N1CCc2c(c(-c3ccc(Cl)c(C)c3)nn2CC(O)CN2CCC(n3c(=O)n(C)c4ccccc43)CC2)C1 (stereo unspecified) |
| 100 nM | CC(=O)N1CCc2c(c(-c3ccc(Cl)c(C)c3)nn2CC(O)CN2CCC(n3c(=O)[nH]c4cc(C)ccc43)CC2)C1 (stereo unspecified) |
| 80 nM | Cn1c(=O)n(C2CCN(CC(O)Cn3nc(-c4ccc(C(F)(F)F)cc4)c4c3CCN(S(C)(=O)=O)C4)CC2)c2cc(Cl)ccc21 (stereo unspecified) |
| 120 nM | CC(=O)N1CCc2c(c(-c3ccc(I)cc3)nn2CC(O)CN2CCC(n3c(=O)[nH]c4ccccc43)CC2)C1 (stereo unspecified) |
| 180 nM | CC(=O)N1CCc2c(c(-c3ccc(C(F)(F)F)cc3)nn2C[C@H](O)CN2CCC(n3c(O)nc4ccc(Cl)cc43)CC2)C1 |
| 80 nM | CC(=O)N1CCc2c(c(-c3ccc(Br)cc3)nn2CC(O)CN2CCC(n3c(=O)[nH]c4ccccc43)CC2)C1 (stereo unspecified) |

target: not listed separately; assay: Binding affinity against alpha-1A adrenergic receptor

| Ki | Compound |
| --- | --- |
| 12 nM | N#Cc1ccccc1N1CCN(CC(Cn2nc(-c3ccc(I)cc3)c3c2CCN(C(N)=O)C3)OC(N)=O)CC1 (stereo unspecified) |
| 36 nM | N#Cc1ccccc1N1CCN(CC(O)Cn2nc(-c3ccc(I)cc3)c3c2CCN(C(N)=O)C3)CC1 (stereo unspecified) |

tested on: JY; assay: Inhibitory concentration against Ii degradation in human JY cells (range IC50 = 0.6-0.8 uM); assay type: functional, cell-based
Outline: (§1)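 Inhibition of invariant chain (Ii) cleavage was measured in human JY cells, an antigen-presenting line. IC50 values are the mean of at least 3 runs.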

| IC50 | Compound |
| --- | --- |
| 800 nM | Cn1c(=O)n(C2CCN(CCCn3nc(-c4ccc(C(F)(F)F)cc4)c4c3CCN(S(C)(=O)=O)C4)CC2)c2cc(Cl)ccc21 |

tested on: JY; assay: Inhibitory concentration against Ii degradation in human JY cells; assay type: functional, cell-based; outline: as §1

| IC50 | Compound |
| --- | --- |
| 880 nM | N#Cc1ccccc1N1CCN(CC(Cn2nc(-c3ccc(I)cc3)c3c2CCN(C(N)=O)C3)OC(N)=O)CC1 (stereo unspecified) |
| 3900 nM | CC(=O)N1CCc2c(c(-c3ccc(I)cc3)nn2CC(O)CN2CCN(c3ccccc3C#N)CC2)C1 (stereo unspecified) |
| 1300 nM | N#Cc1ccccc1N1CCN(CC(O)Cn2nc(-c3ccc(I)cc3)c3c2CCN(C(N)=O)C3)CC1 (stereo unspecified) |

— ChEMBL document CHEMBL1141911, “Discovery and SAR studies of a novel series of noncovalent cathepsin S inhibitors” (Bioorg Med Chem Lett, 2005)
